How the values were obtained:
CHO [1] = assay: Effect on spermidine uptake in CHO cells at concentration 10 uM.; type: functional
Summary of the method: (§1)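 Spermidine uptake in CHO cells: total cellular radioactivity after 18 h growth with 5 μCi/mL [3H]spermidine in presence of compound, reported as percentage of untreated-cell value.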

[2] = molecular target: T1, Deoxyhypusine synthase (Homo sapiens) (UniProt P49366); assay: Effect on Hypusine formation in CHO cells at concentration 10 uM.; type: functional, cell-based; settings: Cricetulus griseus
T1 sequence (whole entry): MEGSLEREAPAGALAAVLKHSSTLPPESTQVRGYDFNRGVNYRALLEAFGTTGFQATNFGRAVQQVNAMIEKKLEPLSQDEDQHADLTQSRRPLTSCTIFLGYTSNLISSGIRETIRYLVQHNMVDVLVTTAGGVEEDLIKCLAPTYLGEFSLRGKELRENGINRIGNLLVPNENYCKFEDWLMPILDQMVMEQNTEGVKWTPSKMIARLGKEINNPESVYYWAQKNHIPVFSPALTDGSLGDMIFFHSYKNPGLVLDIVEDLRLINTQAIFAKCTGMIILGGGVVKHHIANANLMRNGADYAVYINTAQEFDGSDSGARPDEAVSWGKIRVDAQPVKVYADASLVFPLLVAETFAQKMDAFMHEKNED

[3] = molecular target: T1, Deoxyhypusine synthase (Homo sapiens); assay: Effect on Hypusine formation in CHO cells at concentration 3 uM.; type: functional, cell-based; settings: Cricetulus griseus
[4] = molecular target: T1, Deoxyhypusine synthase (Homo sapiens); assay: Effect on protein synthesis in CHO cells at concentration 3 uM.; settings: Cricetulus griseus
[5] = molecular target: T1, Deoxyhypusine synthase (Homo sapiens); assay: Effect on protein synthesis in CHO cells at concentration 10 uM.; settings: Cricetulus griseus
Deoxyhypusine synthase = molecular target: T2, Deoxyhypusine synthase (Rattus norvegicus, UniProt Q6AY53); assay: In vitro IC50 value by measuring the inhibition of deoxyhypusine synthase.
T2 sequence (Q6AY53 whole entry): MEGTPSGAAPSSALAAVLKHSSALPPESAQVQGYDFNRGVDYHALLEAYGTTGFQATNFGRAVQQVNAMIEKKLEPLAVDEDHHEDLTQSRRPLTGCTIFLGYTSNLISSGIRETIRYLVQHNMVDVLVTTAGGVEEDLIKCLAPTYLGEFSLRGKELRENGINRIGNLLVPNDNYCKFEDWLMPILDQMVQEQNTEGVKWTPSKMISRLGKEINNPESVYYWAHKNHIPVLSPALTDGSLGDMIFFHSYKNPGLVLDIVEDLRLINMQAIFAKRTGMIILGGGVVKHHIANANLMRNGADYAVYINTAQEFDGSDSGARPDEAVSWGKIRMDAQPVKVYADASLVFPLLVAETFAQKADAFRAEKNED

CHO [6] = assay: Growth inhibition was measured against CHO cell line; - indicates >100 uM; type: functional, cell-based; settings: Cricetulus griseus
Summary of the method: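 CHO cells grown with compound for 72 h; cellular protein measured by bicinchoninic acid method as crude growth estimate (control protein rose ~16-fold over 72 h). Symbol gives compound range halving protein versus control: ++++ <0.5, +++ 0.5-1, ++ >1-10, + >10-100, - >100 μM.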

CHO [7] = assay: Effect on spermidine uptake in CHO cells at concentration 3 uM.; type: functional, Cricetulus griseus; summary of the method: as §1
CHO [8] = assay: Effect on hypusine synthesis in CHO cells at concentration 10 uM.; type: functional, Cricetulus griseus

SMILES | Control [2] [%] | Control [3] [%] | Control [4] [%] | Control [5] [%] | IC50 (Deoxyhypusine synthase) [µM] | Control (CHO [1]) [%] | also measured
N=C(N)NCCCCCCCCN |  |  |  |  | 0.55 |  | 
N=C(N)NCCCCCCCNC(=N)N |  |  |  |  | 3.4 |  | 
N=C(N)NCCCCCCNCCCCCCNC(=N)N | 100 | 96 | 93 | 87 | 40 | 95 | 
N=C(N)NCCCCNCCCCNC(=N)N | 100 | 100 | 100 | 100 | 3.2 | 85 | 
N=C(N)NCCCCCCCCNCCCCCCCCN |  |  |  |  | 13 |  | 
N=C(N)NCCCCCCNCCCCCCN |  |  |  |  | 74 |  | 
N=C(N)NCCCCCNCCCCCNC(=N)N | 100 | 100 | 100 | 100 | 38 | 95 | 
N=C(N)NCCCCCCCNCCCCCCCN |  |  |  |  | 0.3 |  | 
N=C(N)NCCCCCCCCNC(=N)N |  |  |  |  | 16.1 |  | 
N#CCCNCCCCCCCNC(=N)N |  |  |  |  | 96 |  | 
NCCCSCCCN | 93 | 100 | 86 | 81 | 83 | 100 | 
N=C(N)NCCCNCCCN |  |  |  |  | 1.2 |  | 
CCNCCCCCCCN |  |  |  |  | 275 |  | Growth inhibition (CHO [6]): Not toxic
N=C(N)NCCCCCCCCNCCCCCCCCNC(=N)N [IMINOCTADIENE] | 100 | 100 | 100 | 84 | 3.5 | 95 | 
N=C(N)NCCCCN [AGMATINE] |  |  |  |  | 156 |  | 
NCCCNCCCN [NORSPERMIDINE] |  |  |  |  | 41 |  | 
NCCCCCCNCCCCCCN |  |  |  |  | > 1000 |  | 

SMILES | Control [2] [%] | Control [3] [%] | Control [4] [%] | Control [5] [%] | IC50 (Deoxyhypusine synthase) [µM] | Control (CHO [1]) [%] | also measured
N=C(N)NCCCCCCCN |  | 0 | 62 | 50 | 0.03 |  | Control (CHO [7]): 100%
N=C(N)NCCCSCCCNC(=N)N | 74 | 100 | 100 | 60 | 21 | 81 | 
NCCCCNCCCCN |  |  |  |  | 556 |  | Growth inhibition (CHO [6]): Not toxic
N=C(N)NCCCCCCN |  |  |  |  | 132 |  | 
NCCCCSCCCN |  |  |  |  | 235 |  | 
NCCCCCCCCNCCCCCCCCN |  |  |  |  | 116 |  | 
NCCCNOCCCN |  |  |  |  | 385 |  | 
N=C(N)NCCCOCCCN |  |  |  |  | 0.7 |  | 
NCCCCCCCNCCCCCCCN |  |  |  |  | 63 |  | 
CCNCCCCCCCNC(=N)N |  |  |  |  | 9 |  | 
N=C(N)NCCCCCCCNCCCCCCCNC(=N)N | 74 | 90 | 88 | 67 | 0.08 | 95 | 
N=C(N)NCCCCSCCCNC(=N)N |  |  |  |  | 48 |  | 
NCCCCCNCCCCCN |  |  |  |  | > 1000 |  | 
NCCCOCCCN | 100 | 100 | 100 | 85 | 13 | 100 | 
N=C(N)NCCCNCCCNC(=N)N | 100 | 98 | 80 |  | 182 | 95 | Growth inhibition (CHO [6]): Not toxic
N=C(N)NCCCOCCCNC(=N)N | 100 | 100 | 100 |  | 8 | 100 | Control (CHO [8]): 100%

Further lines, with some results ahead:

Control [2] [%] | Control [3] [%] | Control [4] [%] | Control [5] [%] | IC50 (Deoxyhypusine synthase) [µM] | SMILES | Control (CHO [1]) [%] | also measured
36 | 76 | 34 | 28 |  | CCNCCCCCCCN=C(N)N | 95 | 
 |  |  |  | > 1000 | N=C(N)SCCCCCCCSC(=N)N |  | 
 |  |  |  | > 1000 | N=C(N)CCCCCCC(=N)N |  | 
 |  |  |  | 112 | N=C(N)NCCCCCCNC(=N)N |  | 
 |  |  |  | > 1000 | N=C(N)SCCCCSC(=N)N |  | 
 |  |  |  | 6.8 | [H]/N=C(/N)NCCCCCNC(=N)N |  | 
22 | 34 | 24 | 20 |  | NCCCCCCCNCCCCCCCN=C(N)N | 65 | 
92 |  | 80 | 65 | 100 | NCCCCCNCCCCCN=C(N)N | 74 | 
 |  |  |  | > 1000 | N=C(N)CCCCCCCCCC(=N)N |  | 
23 | 50 | 77 | 75 |  | NCCCNCCCN=C(N)N | 34 | Control (CHO [7]): 76%
 |  |  |  | 179 | NC(N)=NCCCCN=C(N)N [ARCAINE] |  | 
20 | 76 | 98 | 92 |  | NCCCOCCCN=C(N)N | 95 | 
 |  |  |  | 780 | N=C(N)SCCCCCCSC(=N)N |  | 
 |  |  |  | > 1000 | N=C(N)CCCCCCCCC(=N)N |  | 
 |  |  |  | > 1000 | N=C(N)CCCCCCCCCCC(=N)N |  | 
 |  |  |  | > 1000 | N=C(N)SCCCCCSC(=N)N |  | 
27 | 36 | 20 | 22 |  | NCCCCCCCCNCCCCCCCCN=C(N)N | 80 | 
3 | 7 | 88 | 93 | 0.16 | NCCCCNCCCCN=C(N)N | 28 | Control (CHO [7]): 64%
 |  |  |  | > 1000 | N=C(N)SCCCCCCCCSC(=N)N |  | 
24 | 50 | 40 | 25 | 1.9 | NCCCSCCCN=C(N)N | 100 | 
48 | 61 | 45 | 35 |  | NCCCCCCNCCCCCCN=C(N)N | 80 | 
 |  |  |  | 29 | NCCCCCN=C(N)N |  | 
 |  |  |  | 120 | N=C(N)CCCCCCCC(=N)N |  | 
 |  |  |  | > 1000 | N=C(N)CCCCCC(=N)N |  | 

From ChEMBL document CHEMBL1128500, “Diamine and triamine analogs and derivatives as inhibitors of deoxyhypusine synthase: synthesis and biological activity” (J Med Chem, 1995)
